Results: ChEMBL document CHEMBL1123982, “Syntheses and adrenergic activities of ring-fluorinated epinephrines” (J Med Chem, 1988)
pEC50, pKi: −log10 of the molar value.

Key:
[1] = biological target: T1, Adrenergic receptor alpha-2 (Homo sapiens, UniProt P08913+P18825+P18089); assay: Binding affinity against alpha 2-Adrenergic receptor in guinea pig cerebral cortical membranes by displacement of [3H]clonidine; set-up: species or system Cavia porcellus; settings: target entry is the homologue from another species
T1 sequence (P08913 whole entry): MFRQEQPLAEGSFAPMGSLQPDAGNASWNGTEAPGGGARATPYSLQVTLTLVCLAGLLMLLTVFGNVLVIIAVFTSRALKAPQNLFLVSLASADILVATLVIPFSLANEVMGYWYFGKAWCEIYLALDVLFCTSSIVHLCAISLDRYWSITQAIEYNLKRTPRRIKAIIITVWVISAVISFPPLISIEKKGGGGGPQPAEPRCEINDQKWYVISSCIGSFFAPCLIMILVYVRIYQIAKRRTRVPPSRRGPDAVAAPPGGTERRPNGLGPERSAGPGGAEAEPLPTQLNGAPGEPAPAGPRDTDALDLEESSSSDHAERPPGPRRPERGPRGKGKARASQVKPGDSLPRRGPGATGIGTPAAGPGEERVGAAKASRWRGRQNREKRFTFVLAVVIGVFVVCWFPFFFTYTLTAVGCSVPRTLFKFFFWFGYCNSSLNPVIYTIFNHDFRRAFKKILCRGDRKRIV
T1 sequence (P18825 whole entry): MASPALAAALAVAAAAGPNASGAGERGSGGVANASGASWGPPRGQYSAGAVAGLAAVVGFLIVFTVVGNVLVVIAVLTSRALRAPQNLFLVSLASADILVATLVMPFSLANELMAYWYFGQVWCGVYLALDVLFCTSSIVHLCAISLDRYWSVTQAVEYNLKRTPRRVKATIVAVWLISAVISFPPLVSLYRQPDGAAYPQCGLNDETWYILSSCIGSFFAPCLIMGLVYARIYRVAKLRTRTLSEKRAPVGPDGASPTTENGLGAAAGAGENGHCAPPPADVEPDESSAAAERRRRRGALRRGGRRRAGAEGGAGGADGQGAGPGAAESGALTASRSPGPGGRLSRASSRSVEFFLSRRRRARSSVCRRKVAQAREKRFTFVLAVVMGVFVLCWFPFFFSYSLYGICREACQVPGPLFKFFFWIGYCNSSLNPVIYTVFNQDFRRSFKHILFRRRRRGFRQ
T1 sequence (P18089 whole entry): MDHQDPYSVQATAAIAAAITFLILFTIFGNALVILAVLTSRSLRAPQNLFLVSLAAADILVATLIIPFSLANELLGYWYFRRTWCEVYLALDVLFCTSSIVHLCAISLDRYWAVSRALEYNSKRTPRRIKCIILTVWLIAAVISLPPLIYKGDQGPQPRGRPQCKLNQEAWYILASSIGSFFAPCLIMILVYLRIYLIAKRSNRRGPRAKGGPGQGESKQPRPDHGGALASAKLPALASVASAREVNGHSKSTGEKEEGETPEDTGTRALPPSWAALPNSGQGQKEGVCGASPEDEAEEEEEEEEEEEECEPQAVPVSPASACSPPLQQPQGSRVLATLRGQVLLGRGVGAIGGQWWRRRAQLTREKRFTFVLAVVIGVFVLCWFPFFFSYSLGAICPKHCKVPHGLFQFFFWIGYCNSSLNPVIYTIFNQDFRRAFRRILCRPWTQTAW
Method in brief: (§1)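 Nonspecific binding defined with 10 μM clonidine. Points in triplicate, reported as percent of control; experiment repeated three times.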

Adrenergic receptor beta = Adrenergic receptor beta (Rattus norvegicus, UniProt P18090+P10608+P26255); assay: Agonistic potency at beta adrenergic receptor for the stimulation of accumulation of cyclic AMP in cultured C6 glioma cells; assay type: functional, cell-based
Method in brief: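 C6 glioma cells subcultured the day before and washed in HEPES-buffered saline (pH 7.4). Preincubated 10 min with 30 μM rolipram, then agonist for 10 min. Stopped with 0.1 M HCl. cAMP measured by commercial kit. Adjusted EC50 is taken from dose-response curves.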

[2] = biological target: Beta-1 adrenergic receptor (Cavia porcellus, UniProt B0FL73); assay: Agonistic potency at beta-1 adrenergic receptor for the percent maximal increase in contraction rate of isolated guinea pig atria; assay type: functional
Sequence of Beta-1 adrenergic receptor (B0FL73 whole entry): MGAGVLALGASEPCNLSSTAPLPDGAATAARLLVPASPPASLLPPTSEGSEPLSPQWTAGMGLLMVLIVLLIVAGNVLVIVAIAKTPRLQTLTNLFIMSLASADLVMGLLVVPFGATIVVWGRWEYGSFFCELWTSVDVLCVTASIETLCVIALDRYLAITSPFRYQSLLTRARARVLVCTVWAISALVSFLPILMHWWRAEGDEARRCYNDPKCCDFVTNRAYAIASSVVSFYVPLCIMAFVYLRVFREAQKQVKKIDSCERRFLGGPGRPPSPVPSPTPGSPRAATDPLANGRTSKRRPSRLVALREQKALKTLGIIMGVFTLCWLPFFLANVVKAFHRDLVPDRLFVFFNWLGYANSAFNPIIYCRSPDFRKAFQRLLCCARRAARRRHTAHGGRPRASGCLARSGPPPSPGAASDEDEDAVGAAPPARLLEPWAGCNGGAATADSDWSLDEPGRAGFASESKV
Method in brief: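 Isolated guinea pig atria, giving percent of maximal rate increase for four individual preparations.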

[3] = biological target: T1, Adrenergic receptor alpha-2; assay: Agonistic potency at alpha 2-Adrenergic receptor for inhibition of 10 uM forskolin-elicited stimulation of adenylate cyclase in human platelet membranes; assay type: functional, cell membranes
Method in brief: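 Human platelet membranes (10–15 μg protein/tube) added to medium preincubated 5 min at 37 °C: 0.1 mM [α-32P]ATP, 0.1 mM cAMP, adenosine deaminase, 0.1 mM rolipram, 0.2 mM EGTA, creatine phosphate/kinase, BSA, 1 μM GTP, 10 μM forskolin, 1 mM MgCl2, 50 mM Tris-HCl pH 7.4. Stopped with zinc acetate/Na2CO3. Product is cAMP (pmol/min/mg), triplicate points. Adjusted EC50 is taken from dose-response curves.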

[4] = biological target: Beta-1 adrenergic receptor (Rattus norvegicus) (UniProt P18090); assay: Binding affinity against beta-1 adrenergic receptor in rat cerebral cortical membranes by displacement of Dihydro-[3H]-alprenolol
Sequence of Beta-1 adrenergic receptor (Rattus norvegicus) (P18090 whole entry, looked up): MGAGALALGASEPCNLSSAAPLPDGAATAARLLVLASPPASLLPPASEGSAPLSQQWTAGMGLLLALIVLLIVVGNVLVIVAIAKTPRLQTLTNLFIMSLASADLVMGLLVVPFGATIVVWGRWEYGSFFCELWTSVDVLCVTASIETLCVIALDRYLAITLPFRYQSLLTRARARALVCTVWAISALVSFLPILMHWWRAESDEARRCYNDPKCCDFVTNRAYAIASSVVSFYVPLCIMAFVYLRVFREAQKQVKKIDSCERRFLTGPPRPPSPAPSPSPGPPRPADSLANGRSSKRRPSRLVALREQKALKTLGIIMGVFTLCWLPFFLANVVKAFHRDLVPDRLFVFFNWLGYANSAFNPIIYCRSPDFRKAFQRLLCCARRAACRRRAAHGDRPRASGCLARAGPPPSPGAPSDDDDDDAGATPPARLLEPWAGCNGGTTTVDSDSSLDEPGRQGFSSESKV

[5] = biological target: T1, Adrenergic receptor alpha-2; assay: Binding affinity against alpha-2 adrenergic receptor in guinea pig cerebral cortical membranes by displacement of [3H]clonidine; set-up: species or system Cavia porcellus; settings: target entry is the homologue from another species; method in brief: as §1

Row | Compound | Ki [1] [µM] | EC50 (Adrenergic receptor beta) [µM] | pEC50 [2] | EC50 [3] [µM] | pKi [4] | Ki [5] [µM]
1 | NCC(O)c1ccc(O)c(O)c1F (stereo not given) | 0.7 |  |  |  |  | 
2 | CNCC(O)c1cc(O)c(O)cc1F (stereo not given) | 0.009 | > 1.5 | < 5.82 | 0.1 | 4.20 | 
3 | CNCC(O)c1ccc(O)c(O)c1F (stereo not given) |  |  |  | > 5 |  | 0.066
4 | CNC[C@H](O)c1ccc(O)c(O)c1 [EPINEPHRINE] |  |  | 6.59 |  | 5.52 | 
